In data set [1] the test system is t^6A formation by TsaC, TsaB, TsaD and TsaE. Put plainly: In vitro HPLC assay for t^6A formation, overall. In kind it is biochemical, Escherichia coli. To be noted: for k cat, overall reaction: named ligand as variable substrate; for Km: read-out: Km, overall reaction, apparent, amino acid as variable substrate.
The next data set concerns the target T1, TsaC (Escherichia coli, UniProt P45748).
T1 sequence (P45748 1-190): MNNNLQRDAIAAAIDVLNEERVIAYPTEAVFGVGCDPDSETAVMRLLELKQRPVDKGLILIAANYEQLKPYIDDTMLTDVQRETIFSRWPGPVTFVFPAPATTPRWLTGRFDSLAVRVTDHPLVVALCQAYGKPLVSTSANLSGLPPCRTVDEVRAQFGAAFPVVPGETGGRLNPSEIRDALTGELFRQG
Put plainly: TsaC reaction. In kind it is biochemical. The following applies: named ligand as variable substrate. Summed up:
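Enzyme, with the other components and any inhibitor, preincubated 2 min at 23°C, then started with ATP. After 1 min at 23°C, injected directly onto C18 HPLC (isocratic 50 mM potassium phosphate pH 6, 1% acetonitrile). TC-AMP read by UV at 260 nm. […], measured near initial rates.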

Data set [2] concerns the target overall reaction (TsaC, TsaB, TsaD and TsaE) (Escherichia coli, UniProt P05852+P45748). Put plainly: Inhibition of t6A formation in the full TsaBCDE reaction. It is filed as biochemical. The following applies: read-out: IC50 (μM) Overall reaction. Summed up:
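Full reaction: 50 mM MOPS pH 7.5, 20 mM NaHCO3, 25 mM KCl, 1 mM ATP, L-Thr (0.6 mM per footnote; 1 mM in text), 10 μM unmodified E. coli tRNALys, 1 μM each TsaB/C/D/E. Variable test compound; ATP-started; 23 °C, 5 min; EDTA quench, G-50 desalting, nuclease P1/alkaline phosphatase digest. Isocratic C18 HPLC quantifies t6A at 260 nm. IC50 from near-initial rates.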

For data set [3], the system named is aspartate and ornithine transcarbamoylases. To be noted: cited from earlier work.
The next data set concerns EcTsaBDE complex. The following applies: read-out: Km for TsaE-catalyzed ATPase activity; cited from earlier work.
A further data set has as its target EcTsaBDE (Escherichia coli, UniProt P05852). Put plainly: Isolated second step of t^6A formation. In kind it is biochemical.
For data set [4], the target named is Escherichia coli TsaBD heterodimer, preformed from fluorescently labelled His6-TsaD and unlabelled TsaB (Escherichia coli) (UniProt P05852). Put plainly: MST.
The test system of data set [5] is Nc1ncnc2c1ncn2[C@@H]1O[C@H](COP(=O)(O)OP(=O)(O)OP(=O)(O)O)[C@@H](O)[C@H]1O. The experiment in a line: purified protein, by the assay type. To be noted: pH 6.0; 23.0 °C.
The next data set has as its system C[C@@H](O)[C@H](N)C(=O)O. Put plainly: purified protein, by the assay type. The following applies: pH 6.0; 23.0 °C.

Chain of overall reaction (TsaC, TsaB, TsaD and TsaE) (P76256 whole entry, one chain of several): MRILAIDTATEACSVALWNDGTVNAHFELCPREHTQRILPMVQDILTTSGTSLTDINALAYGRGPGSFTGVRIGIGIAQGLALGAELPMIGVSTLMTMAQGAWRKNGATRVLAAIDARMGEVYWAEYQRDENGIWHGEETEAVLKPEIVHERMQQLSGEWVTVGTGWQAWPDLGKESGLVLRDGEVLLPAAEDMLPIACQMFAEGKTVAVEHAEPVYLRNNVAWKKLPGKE
Chain of overall reaction (TsaC, TsaB, TsaD and TsaE) (P05852 whole entry, one chain of several): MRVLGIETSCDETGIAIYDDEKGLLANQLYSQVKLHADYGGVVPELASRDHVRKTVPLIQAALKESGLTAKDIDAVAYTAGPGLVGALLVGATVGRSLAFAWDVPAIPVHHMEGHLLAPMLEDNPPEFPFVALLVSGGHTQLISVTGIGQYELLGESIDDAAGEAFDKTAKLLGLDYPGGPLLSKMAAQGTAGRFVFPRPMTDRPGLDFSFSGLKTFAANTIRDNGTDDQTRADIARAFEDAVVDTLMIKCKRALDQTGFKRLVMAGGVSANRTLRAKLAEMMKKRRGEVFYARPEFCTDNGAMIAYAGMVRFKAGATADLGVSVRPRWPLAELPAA
Chain of EcTsaBDE (P05852 whole entry): as the sequence (P05852 whole entry, one chain of several) above
Chain of EcTsaBDE (P76256 whole entry partner): as the sequence (P76256 whole entry, one chain of several) above
Chain of Escherichia coli TsaBD heterodimer, preformed from fluorescently labelled His6-TsaD and unlabelled TsaB (Escherichia coli) (P05852 whole entry, chain 1 of 2): as the sequence (P05852 whole entry, one chain of several) above
Chain of Escherichia coli TsaBD heterodimer, preformed from fluorescently labelled His6-TsaD and unlabelled TsaB (Escherichia coli) (P76256 whole entry, chain 2 of 2, further chain): as the sequence (P76256 whole entry, one chain of several) above

`C[C@@H](O)[C@H](N)C(=O)O` [L-Thr, L-threonine]: in [1], the “k cat, overall reaction” value came out at 0.42 ± 0.02 min⁻¹ and the Km (commonly the substrate concentration at which the rate is half of its maximum) was 590 ± 90 µM. On TsaC, the “K m, TsaC reaction” value stood at 1.77 ± 0.26 mM and the “k cat, TsaC reaction” value worked out at 9.0 ± 0.4 min⁻¹.
On to `Nc1ncnc2c1ncn2[C@@H]1O[C@H](COP(=O)(O)OP(=O)(O)O)[C@@H](O)[C@H]1O` [5′-ADP, adenosine 5'-diphosphate], for which, in data set [2], the concentration for half-maximal inhibition (IC50) – broadly, the midpoint of a concentration-inhibition curve – came out at 160 ± 20 µM.
Regarding `Nc1ncnc2c1ncn2[C@@H]1O[C@H](COP(=O)(O)O)[C@@H](O)[C@H]1O` [5′-AMP, adenosine 5'-monophosphate], the 50% inhibitory concentration (IC50) in data set [2] is 113 ± 10 µM.
As to `CCC(O)[C@H](N)C(=O)O` (mixture of isomers) [hNV, (±)-3-hydroxynorvaline], the Km in data set [1] came out at 500 µM.
With `Nc1ncnc2c1ncn2[C@@H]1O[C@H](COP(=O)(O)OC(=O)N[C@@H](CO)C(=O)O)[C@@H](O)[C@H]1O` [SC-AMP, serine analog of TC-AMP (L-serylcarbamoyl-adenylate)], in data set [2], the IC50 is 9.3 ± 1.2 µM.
`NC(=O)OP(=O)(O)O` [CP, carbamoyl phosphate]: the Km in data set [3] was 4 to 10 µM.
As to `Nc1ncnc2c1ncn2[C@@H]1O[C@H](COP(=O)(O)OP(=O)(O)OP(=O)(O)O)[C@@H](O)[C@H]1O` [ATP], the Km in the data set on EcTsaBDE complex is 640 µM. Besides, at EcTsaBDE, the “fold lower turnover of t^6A formation than ATPase activity” value is on record as approximately 80 fold. For the same molecule, the “fold lower Km for t^6A second step than Km for ATPase activity” value at EcTsaBDE (14 μM vs 0.64 mM) came out at 40 fold. In addition, at EcTsaBDE (TC-AMP 10 μM, fit to Equation 3), the “Kis, second step with TC-AMP as substrate” value is recorded as 1.8 mM. The “Kis (substrate inhibition), TsaBDE reaction” value at EcTsaBDE (TC-AMP 10 μM, calculated for observed substrate inhibition) is 1800 µM. The “k cat, TsaBDE reaction” value on EcTsaBDE (named ligand as variable substrate) was found to be 0.12 ± 0.1 min⁻¹. For the same molecule, in data set [1] (at 5 mM ATP), the “reduction in the Vmax (substrate inhibition)” value is given as 50%. Further, in data set [1] (at 10 mM ATP), the “reduction in the Vmax (substrate inhibition)” value is on record as 90%. For the same molecule, in [1] (calculated for observed substrate inhibition, fit to Equation 3), the “Kis (substrate inhibition), overall reaction” value was 2200 µM. In addition, the “k cat, overall reaction” value in data set [1] came out at 0.40 ± 0.4 min⁻¹. At TsaC, the “K m, TsaC reaction” value is given as 0.13 ± 0.01 mM and the “k cat, TsaC reaction” value came out at 7.9 ± 0.2 min⁻¹.
Regarding “Escherichia coli TsaE (from UniProt P0AF67 1-153) (enzyme; other documents disagree on this pair)”, the Kd (as a rule, the free concentration of one partner at which half of the binding sites on the other are occupied at equilibrium, for simple one-to-one binding) in data set [4] worked out at 2200 nM.
Take EcTsaC (Escherichia coli K-12): in data set [5], the Km stood at 0.13 ± 0.01 mM; the kcat (commonly the number of substrate molecules converted per active site and unit of time at saturation) was 0.132 ± 0.00333 s⁻¹. Also, in the data set on C[C@@H](O)[C@H](N)C(=O)O, the Km was 1.77 ± 0.26 mM and the catalytic constant (kcat) is 0.15 ± 0.00667 s⁻¹.
